Test results published in PubChem BioAssay AID504382 (The Scripps Research Institute Molecular Screening Center, 2011).
Among all 2,500 compounds or so, about 460 (18%) were called active. A selection follows. A number with no mark means an inactive call.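 The calls were made as follows: active = mean activation above a cutoff of low control average plus 3 SD from the earlier screen (cut at about 12% in these data); inactive = the rest.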

experiment: compound fluorescence interference without thin filaments, confirmation, artefact control for cardiac RTF calcium sensitizer project, biochemical (AID 504382); conditions: IANBD fluorescence interference counterscreen, buffer, EC20 Ca2+; at 7.2 µM; hits give high values; scaled: EC20 calcium 0, EC100 calcium 100
Procedure, shortened: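 timing = compound incubation 15 min at 25 °C before fluorescence reading | technique = fluorescence at 480 nm excitation, 540 nm emission | evaluation = interference relative to controls | replication = triplicate wells per compound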

**Q.** For `Fc1ccc(OCc2nnc(SCCN3CCOCC3)o2)cc1`, which fluorescence artifact activation is on record?
**A.** -0.06%

**Q.** With `N#Cc1cc(C(=O)c2ccccc2O)cn(-c2nccs2)c1=O` as the compound, how does the fluorescence artifact activation read?
**A.** 12.1% (active)

**Q.** Which fluorescence artifact activation does the source give for `CC1(C)CC(=O)C(CC2CCCCC2=O)C(=O)C1` (stereo unspecified) here?
**A.** 0.76%

**Q.** For `CC(=O)Nc1ccc(N=Cc2nc(-c3ccc(C)cc3)oc2O)cc1`, which fluorescence artifact activation is on record?
**A.** 8.23%

**Q.** For `CC[C@@]1(O)C(=O)OCc2c1cc1n(c2=O)Cc2cc3c(CN(C)C)c(O)ccc3nc2-1`, which fluorescence artifact activation is on record?
**A.** 6.14%

**Q.** Which fluorescence artifact activation does the source give for `CC(=O)N(C)c1ccc(C(O)(C(F)(F)F)C(F)(F)F)cc1` here?
**A.** 7.43%

**Q.** Which fluorescence artifact activation does the source give for `O=C(Oc1cc2oc(=O)c3c(c2cc1Cl)CCCC3)c1cccs1` here?
**A.** 0.11%

**Q.** For `O=C(NC1CC1)c1cccc2c1C(=O)c1ccc(N3CCC(Cc4ccccc4)CC3)cc1S2(=O)=O`, which fluorescence artifact activation is on record?
**A.** -0.05%

**Q.** For `CCOC(=O)/C(=C/C1=CC(=C/N(C)C)/C(=O)O1)C(C)=O`, which fluorescence artifact activation is on record?
**A.** 22.1% (active)

**Q.** Which fluorescence artifact activation does the source give for `NC(=O)CC(NC(=O)c1ccc(Br)cc1)c1ccc(N2CCN(c3ccc(F)cc3)CC2)c([N+](=O)[O-])c1` (stereo unspecified) here?
**A.** 13.7% (active)

**Q.** Which fluorescence artifact activation does the source give for `CC(=O)C1=C(C)N(Cc2ccccc2)C(=O)N[C@@H]1c1cccc(C(F)(F)F)c1` here?
**A.** -0.08%

**Q.** For `Cc1cc2nc(/C(C#N)=C\c3ccc(-c4ccccc4C(=O)O)o3)[nH]c2cc1C`, which fluorescence artifact activation is on record?
**A.** 0.09%

**Q.** Which fluorescence artifact activation does the source give for `Cc1cc(C)c(C#N)c(Sc2nnnn2-c2ccccc2)n1` here?
**A.** 11.6%

**Q.** Which fluorescence artifact activation does the source give for `C[C@@H]1C=C(C(=O)N2CCOCC2)O[C@H](OCc2ccc(CO)cc2)C1` here?
**A.** 0.97%

**Q.** Which fluorescence artifact activation does the source give for `O=C(O)CSc1ncnc2scc(-c3ccc(Br)cc3)c12` here?
**A.** 0.71%

**Q.** Which fluorescence artifact activation does the source give for `COc1ccc(Sc2ccc(-c3nc4cnccn4c3NC3CCCCC3)cc2OC)cc1` here?
**A.** 0.04%

**Q.** With `CCOC(=O)c1[nH]cnc1C(=O)Nc1ccccn1` as the compound, how does the fluorescence artifact activation read?
**A.** 0.74%

**Q.** With `O/C(=C\c1nc2ccccc2[nH]1)c1cccs1` as the compound, how does the fluorescence artifact activation read?
**A.** 0%

**Q.** With `O=C(NN=Cc1c(O)ccc2ccccc12)c1ccncc1` as the compound, how does the fluorescence artifact activation read?
**A.** -0.04%

**Q.** For `COc1cccc(C2C(C#N)=C(N)Oc3cc(C)oc(=O)c32)c1OC` (stereo unspecified), which fluorescence artifact activation is on record?
**A.** 6.53%

**Q.** With `COc1cccc(OC)c1C(=O)NNC(=O)c1ccccc1-n1cccc1` as the compound, how does the fluorescence artifact activation read?
**A.** -0.01%

**Q.** Which fluorescence artifact activation does the source give for `CCOC(=O)Cc1csc(CC(N)=O)n1` here?
**A.** 2.47%

**Q.** For `CC1=N/C(=C/c2ccc([N+](=O)[O-])cc2)C(=O)N1c1ccc(Cl)cc1Cl`, which fluorescence artifact activation is on record?
**A.** 0.01%

**Q.** With `Cc1ccccc1NC(=S)Nc1ccc(Br)cc1` as the compound, how does the fluorescence artifact activation read?
**A.** -0.08%

**Q.** Which fluorescence artifact activation does the source give for `CCS(=O)(=O)N1Cc2ccccc2CC1C(=O)Nc1ccc(OC)cc1OC` (stereo unspecified) here?
**A.** 0.07%

**Q.** For `CN(C)c1ccc(/C=N/NC(=O)c2cnc3ccccc3c2)cc1`, which fluorescence artifact activation is on record?
**A.** 0.02%

**Q.** Which fluorescence artifact activation does the source give for `CCC(=O)Nc1ccc(NC(=S)NC(=O)c2oc3ccccc3c2C)cc1` here?
**A.** 0.25%

**Q.** Which fluorescence artifact activation does the source give for `Cn1ncc2c(O/N=C(\N)c3ccc(C(F)(F)F)cc3)ncnc21` here?
**A.** 18.5% (active)

**Q.** With `O=C(Cn1cc(/C=N/NC(=O)c2cccc3ccccc23)c2ccccc21)Nc1ccc(F)cc1` as the compound, how does the fluorescence artifact activation read?
**A.** 19.7% (active)

**Q.** For `CCN(CC)c1ccc2c(c1)oc(=O)c1c(Cl)cc(=O)oc12`, which fluorescence artifact activation is on record?
**A.** 21.4% (active)

**Q.** Which fluorescence artifact activation does the source give for `CC[n+]1c(/C=C/N(C)c2ccccc2)oc2ccc(F)cc21` here?
**A.** 0.51%

**Q.** For `COc1ccc(N=Cc2c(O)c3ccccc3n2C(C)=O)cc1`, which fluorescence artifact activation is on record?
**A.** 1.91%

**Q.** With `NS(=O)(=O)c1ccc(-c2ccc(/C=C3\SC(=S)N(C4CCS(=O)(=O)C4)C3=O)o2)cc1` (stereo unspecified) as the compound, how does the fluorescence artifact activation read?
**A.** 3.08%

**Q.** Which fluorescence artifact activation does the source give for `CCN(CC)c1ccc(/C=N/OCC(=O)Nc2cccc(C)c2)cc1` here?
**A.** 0.61%

**Q.** For `Cc1cc(N2C(=O)C(O)=C(C(=O)c3cccs3)C2c2ccc(F)cc2)no1` (stereo unspecified), which fluorescence artifact activation is on record?
**A.** 7.29%

**Q.** With `COc1cccc(CNC(=O)CCC(=O)N2CC(C)Oc3ccccc32)c1OC` (stereo unspecified) as the compound, how does the fluorescence artifact activation read?
**A.** 0.11%

**Q.** With `CCOC(=O)c1ccc(-c2c(-c3ccc4c(c3)OCO4)noc2C)cc1F` as the compound, how does the fluorescence artifact activation read?
**A.** 0.96%

**Q.** Which fluorescence artifact activation does the source give for `Nc1nc(NCc2ccco2)nc(N2CCCCCC2)c1[N+](=O)[O-]` here?
**A.** 1.86%

**Q.** Which fluorescence artifact activation does the source give for `COc1ccccc1/C=[N+](\[O-])C1SC(=S)N(C)C1(C)C` (stereo unspecified) here?
**A.** 0.01%

**Q.** Which fluorescence artifact activation does the source give for `O=C(N/C(=C/c1cn(-c2ccccc2)nc1-c1ccccc1)C(=O)N1CCOCC1)c1ccc(Cl)cc1Cl` here?
**A.** 3.44%

**Q.** For `COc1ccc(-c2cc3ncc(-c4ccccc4)c(N)n3n2)cc1`, which fluorescence artifact activation is on record?
**A.** 1.7%

**Q.** For `O=C(N/N=C/c1cc([N+](=O)[O-])ccc1N1CCNCC1)c1ccc([N+](=O)[O-])cc1`, which fluorescence artifact activation is on record?
**A.** 5.53%

**Q.** For `Cn1c(/C(C#N)=C/c2ccc(-c3ccc(S(N)(=O)=O)cc3)o2)nc2ccccc21`, which fluorescence artifact activation is on record?
**A.** 0.08%

**Q.** With `O=C(c1c[nH]c(C(=O)C(Cl)(Cl)Cl)c1)c1c(F)cccc1F` as the compound, how does the fluorescence artifact activation read?
**A.** 1460% (active)

**Q.** For `C/C(=N\Nc1ccc([N+](=O)[O-])cc1[N+](=O)[O-])c1cccnc1`, which fluorescence artifact activation is on record?
**A.** 0.07%

**Q.** Which fluorescence artifact activation does the source give for `CCOC(=O)/C(=C/C=C1\Sc2ccccc2N1CC)C(C)=O` here?
**A.** 51.3% (active)

**Q.** Which fluorescence artifact activation does the source give for `CCN(CC)CCN1C(=O)c2cccc3cc(N)cc(c23)C1=O` here?
**A.** 24.6% (active)

**Q.** For `CC(CC(=O)N1CCc2ccccc21)n1cccn1` (stereo unspecified), which fluorescence artifact activation is on record?
**A.** 0.19%

**Q.** Which fluorescence artifact activation does the source give for `Cc1cc(C)n(-c2ccc([N+](=O)[O-])cc2-c2nn[nH]n2)n1` here?
**A.** 2.39%

**Q.** Which fluorescence artifact activation does the source give for `COc1ccc(CNC(=O)c2sc(=S)n(-c3ccccc3)c2N)cc1` here?
**A.** 9.19%

**Q.** With `O=C1CCN2C=Nc3cccc4ccc1c2c34` as the compound, how does the fluorescence artifact activation read?
**A.** -0.03%

**Q.** For `CCC(C)n1ncn(-c2ccc(N3CCN(c4ccc(OCC5COC(Cn6cncn6)(c6ccc(Cl)cc6Cl)O5)cc4)CC3)cc2)c1=O` (stereo unspecified), which fluorescence artifact activation is on record?
**A.** 121% (active)

**Q.** With `CCC1Oc2ccc(C)cc2N(CC(=O)NCc2cccs2)C1=O` (stereo unspecified) as the compound, how does the fluorescence artifact activation read?
**A.** -0.08%

**Q.** For `CC(=O)Oc1ccc(NC(=O)Cc2ccccc2)c(C(=O)O)c1`, which fluorescence artifact activation is on record?
**A.** 4.96%

**Q.** With `CCC(CC)C(=O)c1c[nH]c(C(=O)N2CCN(c3ccccc3F)CC2)c1` as the compound, how does the fluorescence artifact activation read?
**A.** 17% (active)

**Q.** With `CCC(CC)NC(=O)Nc1ccccc1C` as the compound, how does the fluorescence artifact activation read?
**A.** 0.09%
